From ChEMBL document CHEMBL1127682, “Resolution, absolute stereochemistry, and pharmacology of the S-(+)- and R-(-)-isomers of the apparent partial AMPA receptor agonist (R,S)-2-amino-3-(3-hydroxy-5-phenylisoxazol-4-yl)propionic acid [(R,S)-APPA]” (J Med Chem, 1994)

Assays:
Glutamate NMDA receptor [1] = assay: Compound was evaluated for the inhibition of binding of [3H]- MK-801 to NMDA receptor; type: protein-complex assay
[2] = target: T1, Glutamate receptor ionotropic, AMPA (Rattus norvegicus, UniProt P19490+P19491+P19492+P19493); assay: Compound was evaluated for the inhibition of binding of [3H]AMPA to the AMPA receptor; type: protein-complex assay
Glutamate NMDA receptor [3] = assay: Compound was evaluated for the inhibition of binding of [3H]- CPP to NMDA receptor; type: protein-complex assay
[4] = target: Glutamate receptor ionotropic, kainate; assay: Compound was evaluated for the inhibition of binding of [3H]-Kainic acid to kianic acid receptor; type: protein-complex assay
[5] = target: T1, Glutamate receptor ionotropic, AMPA; assay: Compound was evaluated for the antagonist activity on AMPA receptor in rat cortical wedge preparation; type: functional
[6] = target: Glutamate receptor ionotropic, NMDA 1 (Rattus norvegicus, UniProt P35439); assay: Compound was evaluated for the inhibition of binding of [3H]glycine to NMDA receptor
[7] = target: T1, Glutamate receptor ionotropic, AMPA; assay: Compound was evaluated for the agonist activity on AMPA receptor in rat cortical wedge preparation; type: functional
Rattus norvegicus = organism: Rattus norvegicus; assay: The compound was evaluated for agonist sensitivity to antagonist NBQX; type: functional
In short: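 Rat cortical wedges (500-μm, cortex plus corpus callosum) superfused with Mg2+- and Ca2+-free oxygenated Krebs buffer at room temperature; agonist depolarization concentration-response curves recorded with and without 0.5 μM NBQX; pKi calculated from the parallel shift; means ± SEM of at least three experiments.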

| SMILES | IC50 (Glutamate NMDA receptor [1]) [µM] | IC50 [2] [µM] | IC50 (Glutamate NMDA receptor [3]) [µM] | IC50 [4] [µM] | Ki [5] [µM] | IC50 [6] [µM] | EC50 [7] [µM] | Log Ki (Rattus norvegicus) |
| --- | --- | --- | --- | --- | --- | --- | --- | --- |
| NC(Cc1c(O)noc1-c1ccccc1)C(=O)O (racemic) | > 100 | 35 | > 100 | > 100 | – | > 100 | 385 | – |
| Cc1onc(O)c1CC(N)C(=O)O (racemic) [(R,S)-AMPA] | – | – | – | – | – | – | – | -6.56 |
| C=C(C)[C@H]1CN[C@H](C(=O)O)[C@H]1CC(=O)O [KAINIC ACID] | > 100 | – | > 100 | – | – | > 100 | – | -5.42 |

Now from value to compound, other results behind:

| IC50 (Glutamate NMDA receptor [1]) [µM] | IC50 [2] [µM] | IC50 (Glutamate NMDA receptor [3]) [µM] | IC50 [4] [µM] | Ki [5] [µM] | IC50 [6] [µM] | EC50 [7] [µM] | SMILES | Log Ki (Rattus norvegicus) |
| --- | --- | --- | --- | --- | --- | --- | --- | --- |
| > 100 | > 100 | > 100 | > 100 | 286 | > 100 | – | N[C@H](Cc1c(O)noc1-c1ccccc1)C(=O)O | – |
| > 100 | 6 | > 100 | > 100 | – | > 100 | 230 | N[C@@H](Cc1c(O)noc1-c1ccccc1)C(=O)O | -6.3 |
